High-throughput results deposited in PubChem BioAssay by several laboratories.
MC4R barr agon: MC4R agonists recruiting beta-arrestin, primary screen, cell-based, luminescence, agonist arm of biased-ligand search | activation, % at 8.9 µM | Melanocortin receptor 4 (Homo sapiens), P32245 | U2OS MC4R beta-arrestin complementation; percent of melanotan II response, DMSO zero | AID 540308, 2011 | hit rate 0.98% among 360,000;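 active = activation above a per-plate cutoff, the mean activation of sample wells on that plate plus 3 SD, cut at about 8% in these data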
ANO1 block: TMEM16A chloride channel inhibitors, primary screen, cell-based, HTS; Anoctamin-1 (Mus musculus), Q8BHY3; hit rate 1.2% among 310,000; normalized B-score (activity score, 25-100; higher = stronger inhibition) at 10 µM; HEK293 TMEM16A/YFP iodide influx fluorescence, ionomycin;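 active = ratio plate-corrected score three or more library SD toward inhibition, starting fluorescence score within five deviations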;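 also: score derived from kinetic fluorescence span divided by baseline fluorescence per well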
Target sequence (Q8BHY3 whole entry, looked up): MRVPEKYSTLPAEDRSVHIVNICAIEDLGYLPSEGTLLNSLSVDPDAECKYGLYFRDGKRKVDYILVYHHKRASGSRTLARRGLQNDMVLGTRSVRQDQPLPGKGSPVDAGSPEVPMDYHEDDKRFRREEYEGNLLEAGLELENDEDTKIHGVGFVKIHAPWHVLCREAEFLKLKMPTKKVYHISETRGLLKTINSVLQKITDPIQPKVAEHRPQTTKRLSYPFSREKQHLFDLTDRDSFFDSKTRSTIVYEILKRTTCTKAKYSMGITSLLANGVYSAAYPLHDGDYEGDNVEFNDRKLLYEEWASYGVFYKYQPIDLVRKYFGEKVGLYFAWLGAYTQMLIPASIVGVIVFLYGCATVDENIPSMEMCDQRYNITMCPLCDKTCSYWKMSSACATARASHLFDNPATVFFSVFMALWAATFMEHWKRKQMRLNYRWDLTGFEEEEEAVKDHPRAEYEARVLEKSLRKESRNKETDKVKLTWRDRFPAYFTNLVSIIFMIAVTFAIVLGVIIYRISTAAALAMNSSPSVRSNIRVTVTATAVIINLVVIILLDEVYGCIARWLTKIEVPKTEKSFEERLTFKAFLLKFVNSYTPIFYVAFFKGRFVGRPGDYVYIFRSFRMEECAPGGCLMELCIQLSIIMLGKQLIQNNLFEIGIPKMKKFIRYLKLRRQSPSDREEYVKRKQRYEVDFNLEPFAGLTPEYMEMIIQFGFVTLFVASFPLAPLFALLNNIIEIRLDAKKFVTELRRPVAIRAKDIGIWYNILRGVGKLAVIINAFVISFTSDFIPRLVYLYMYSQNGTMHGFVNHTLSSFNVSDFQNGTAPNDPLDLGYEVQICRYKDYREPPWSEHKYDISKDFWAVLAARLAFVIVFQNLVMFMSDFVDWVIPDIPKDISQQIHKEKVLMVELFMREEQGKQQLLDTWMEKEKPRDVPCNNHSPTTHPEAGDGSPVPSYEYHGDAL
MC4R antagonist: MC4R antagonists of cAMP signaling, primary screen, cell-based, TR-FRET, antagonist arm of biased-ligand search. AID 540295, 2011. Melanocortin receptor 4 (Homo sapiens), P32245. hit rate 0.48% among 360,000. inhibition, % at 6.5 µM. MC4R-expressing cells, MTII-stimulated cAMP, LANCE TR-FRET;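 active = inhibition above its plate's cutoff, the mean of tested wells on that plate plus 3 SD, cut at about 29% in these data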;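 also: 0% = Melanotan II alone and 100% = Melanotan II plus saturating MCL0020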
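Material: human MC4R-expressing U2OS cells. Probe or stimulus: Melanotan II challenge. Dosing: 6.5 µM single dose. Times: 30-min compound, 1-h challenge, 1-h detection, room temperature. Technique: TR-FRET with Eu-cAMP and labeled anti-cAMP, 671 nm. Replication: singlicate.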
beta cell repl: inducers of MIN6 beta-cell proliferation, primary screen, ATP luminescence, uHTS. MIN6 cells proliferation, ATPlite luminescence, 48 h; cells starved in 0.2% serum; 100% = growth in 10% serum. hit rate 0.29% among 330,000. proliferation, % at 10 µM;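 active = compounds whose signal lies at least 3.5 SD above the mean of all wells on their plate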;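 also: 0% = DMSO-treated cells in low-serum medium and 100% = 10% serum control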
TMEM16A act: TMEM16A chloride channel activators or potentiators, primary screen, cell-based, HTS. AID 623877, 2012. hit rate 0.3% among 340,000. HEK293 TMEM16A/YFP-H148Q/I152L, iodide quench fluorescence; stronger effect = lower value. B-score at 10 µM. Anoctamin-1 (Mus musculus), Q8BHY3;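 active = fluorescence-ratio B-score plate-corrected deviation score at least 3 library SD below zero, with starting fluorescence score within 5 deviations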;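 also: channel opened by trigger with iodide after compound preincubation; score built on the fluorescence ratio of max minus min over baseline; more negative score means more quench and so TMEM16A activation or potentiation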
m5-HT2A agonist: mouse Htr2a agonists via beta-arrestin recruitment, primary screen, cell-based, luminescence | activation, % at 7.6 µM | hit rate 0.66% among 360,000 | 5-hydroxytryptamine receptor 2A (Mus musculus), P35363 | CHO-K1 mHTR2A beta-arrestin complementation; percent of 30 µM serotonin response;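 active = activation above a run cutoff, the mean activation of all tested compounds plus 3 SD, cut at about 14% in these data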;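 also: 0% = plate median of compound wells and 100% = 30 µM serotonin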
MC4R barr ag: MC4R beta-arrestin agonists, retest, confirmation, cell-based, luminescence, U2OS; shares compounds with MC4R barr agon; U2OS MC4R beta-arrestin recruitment; scaled DMSO 0%, Melanotan II 100%; activation, % at 8.9 µM; hit rate 31% among 2,400; AID 602192, 2012;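 active = mean activation across replicates above the hit cutoff set in the earlier primary screen, cut at about 8% in these data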
MOR DOR agonist: agonists of MOR-DOR heterodimerization, counter-screen for MC4R biased agonist project, cell-based, luminescence | shares compounds with MC4R barr agon | U2OS PathHunter beta-arrestin, beta-gal luminescence; percent of deltorphin B response, DMSO zero | activation, % at 9.2 µM | hit rate 5.8% among 2,400;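 active = mean activation across replicates exceeds the hit threshold derived in the earlier primary screen, cut at about 18% in these data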;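 also: 100% = deltorphin B at 0.9 µM final and 0% = DMSO alone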
* = called active by the depositor; i = inactive; x = not tested or not shown. Shown are actives, neighbours in structure and some others; about 3.4% of the full set was active somewhere.

SMILES	MC4R barr agon	ANO1 block	MC4R antagonist	beta cell repl	TMEM16A act	m5-HT2A agonist	MC4R barr ag	MOR DOR agonist
Cc1cc(C)c2cc(C(=O)N3CCN(c4ncccc4C(F)(F)F)CC3)[nH]c2c1	12.2*	i	5.8	-5.8	i	-1.4	0.9	4.2
COC(=O)C1=C(C)N(Cc2ccccc2)C(=NCc2ccccc2)N[C@H]1c1cccc(F)c1	9.6*	i	11.2	-7.9	i	7.4	10.6*	11.0
Cc1nc(NC(=O)c2ccco2)sc1-c1csc(Nc2ccc(Cl)cc2)n1	10.2*	i	20.8	-8.5	i	-0.5	9.1*	5.5
O=C(C#Cc1cccc([N+](=O)[O-])c1)c1ccccc1	-3.5	i	26.2	-4.5	i	-2.9	x	x
CCOc1ccc2nc(SCC(=O)NC3CCCc4ccccc43)sc2c1 (centres undefined)	30.9*	i	-6.1	-2.3	i	2.4	2.0	2.8
CCOc1ccc(-c2cc(C(=O)NCc3ccc(C(F)(F)F)cc3)[nH]n2)c(C)c1	13.3*	x	0.7	x	x	-1.3	1.2	8.5
COc1cccc(N(CC(=O)N2CCCC2)S(C)(=O)=O)c1	-2.1	i	8.1	-4.1	i	1.4	x	x
COc1cc(-c2cnc3c(NC=O)cc(-c4cccc(C(F)(F)F)c4)cn23)cc(OC)c1OC	18.3*	x	-1.5	x	x	-4.3	7.0	4.6
Cc1cccc(N2CCN(C(=S)Nc3ccc4nc(N5CCN(C)CC5)cc(C)c4c3)CC2)c1C	10.6*	x	6.7	x	i	-7.0	12.9*	13.0
COc1ccc(OCC(=O)Nc2cccc(NC(=O)COc3ccc(OC)cc3)n2)cc1	13.4*	i	1.2	2.4	i	0.1	5.4	25.8*
CCOc1ccc(NS(=O)(=O)c2ccc(SC)cc2)cc1	10.5*	i	2.6	-2.0	i	5.3	0.4	6.7
COc1ccc(C(=O)Nc2cc(-c3ccc(C)cc3)no2)cc1	9.8*	i	-1.4	-0.8	i	4.3	-2.0	5.3
COc1ccc(-c2csc3ncnc(NCCO)c23)cc1	1.0	i	-1.2	-0.8	i	-3.1	x	x
COc1ccc(Cn2c(C)c(C)c(C#N)c2NC(=O)Nc2cccc(Cl)c2)cc1	20.9*	i	-6.9	0.0	i	-5.9	3.3	6.4
CCOC(=O)c1ccc(NC(=O)Cn2cc3c(n2)CCC(C)C3)cc1 (centres undefined)	13.3*	i	3.0	-2.5	i	3.7	2.1	5.0
Nc1ccn([C@@H]2O[C@H](C(=O)N(CCC3=CCCCC3)CC3CC3)[C@@H](O)[C@H]2O)c(=O)n1	x	x	x	x	x	-9.4	x	x
CCOC(=O)c1sc(N2C(=O)C(O)=C(C(=O)c3ccco3)C2c2cccc([N+](=O)[O-])c2)nc1C (centres undefined)	0.7	i	-0.6	x	i	7.7	x	x
Cc1ccc(NC(=O)CN(C)C(=O)c2sc3cc(Cl)ccc3c2Cl)cc1	10.1*	i	0.9	-7.5	i	8.0	2.3	5.5
COc1ccc(NC(=O)c2cc([N+](=O)[O-])ccc2NC(=O)CNCc2ccccn2)c(OC)c1	13.0*	i	1.8	-0.4	i	-4.2	13.4*	6.3
CC(=O)Nc1cc(-c2ccc(C(=O)N3CCOCC3)cc2)cn2c(-c3ccccc3)cnc12	25.5*	x	7.2	x	x	2.6	18.8*	1.1
COc1ccccc1C=C1CCc2ccccc2C1=O	x	x	x	x	x	-3.6	x	x
COc1ccc(/C=N/NC(=O)CCn2c3ccccc3c3ccccc32)cc1O	0.2	i	-9.4	-2.7	i	-1.8	x	x
CN1C(=O)/C(=C/c2ccc(OCc3ccccc3F)cc2)NC1=S	20.1*	i	8.1	-1.0	i	3.0	1.9	5.4
CCCNC(=O)C1(C)CCCN(Cc2ccccc2-c2ccccc2)C1 (centres undefined)	-0.1	x	4.0	x	x	3.9	x	x
O=C1NC[C@H](CCCCN2C[C@H](Cc3ccc(O)cc3)N(CCC3CCCCC3)C(=O)C2=O)N(CCC2CCCCC2)C1=O	x	x	x	x	x	0.2	x	x
SMILES	MC4R barr agon	ANO1 block	MC4R antagonist	beta cell repl	TMEM16A act	m5-HT2A agonist	MC4R barr ag	MOR DOR agonist
O=C(C[C@@H]1C/C=C\CCC(=O)O[C@H](c2ccccc2)CNC1=O)N[C@H](CO)Cc1ccccc1	-0.1	x	14.3	-2.0	i	-0.6	x	x
C[C@@H]1CN([C@@H](C)CO)C(=O)CCCn2cc(nn2)CO[C@H]1CN(C)C(=O)c1ccc2ccn(C)c2c1	-0.2	x	1.0	x	x	-4.0	x	x
Cc1ccc2[nH]c(O)c(N=NC(=O)C3CC3c3ccccc3)c2c1Br (centres undefined)	17.9*	i	8.4	-2.3	i	1.6	3.3	1.7
COc1ccc(CN(C)S(=O)(=O)c2nnc(NC(=O)c3ccccc3OC)s2)cc1OC	0.1	i	1.5	-1.2	i	10.0	x	x
C=CCSc1nnc(N2C(=O)C(O)=C(C(=O)c3ccco3)C2c2ccccc2F)s1 (centres undefined)	-3.0	i	5.7	1.5	i	-1.4	x	x
CCOC(=O)c1cnn(-c2nc(-c3ccc(C)cc3)cs2)c1C(F)(F)F	-0.1	i	12.8	x	i	4.9	x	x
Cc1c(-c2ccc(F)cc2)nc(N)c(C#N)c1-c1cccnc1	0.6	i	10.4	-0.1	i	-2.1	x	x
CCCCOC(=O)Nc1nnc(/C=C/c2ccc(OC)cc2)s1	21.1*	i	5.3	-1.7	i	0.7	6.8	6.8
CN(C)c1ccc(-c2noc(C3CCN(S(=O)(=O)c4cccc(Cl)c4)CC3)n2)cc1	0.3	i	0.0	-2.7	i	4.5	x	x
CCN(C(=O)COc1ccc(F)cc1Br)c1c(N)n(Cc2ccccc2)c(=O)[nH]c1=O	-3.7	x	-3.9	0.3	i	3.0	x	x
CC(NC(=O)c1cccc(S(=O)(=O)N2CCN(Cc3ccccc3)CC2)c1)c1ccc(Cl)cc1 (centres undefined)	-1.6	x	4.2	-4.7	i	-10.1	x	x
